Measurements as given in ChEMBL document CHEMBL3244233, “Synthesis and biological activities of some N6- and N9-carbamoyladenines and related ribonucleosides” (1977).
Calls of active or inactive are those of the source. The calls are words filed in the database; no cut-off is given here.

Columns and labels:
Assay type in all cases: functional
[1] = Growth inhibition of human RPMI6410 cells assessed as viable cells at 10^-4 M after 72 hrs relative to control; details: RPMI 6410, 72 h, read-out: Activity
Method in brief: (§1)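 Nc 37 cells come from a normal human buffy coat, RPMI 6410 from the buffy coat of a myeloblastic leukemia patient, and L1210 is mouse leukemia. Cells were grown in RPMI 1640 with 10% fetal calf serum and exposed to compound at 10^-4 M in medium containing 0.5% Me2SO for 72 h. Viable cell number is expressed as percent of 0.5% Me2SO controls and scored as ++ 30-60%, + 60-80%, ± 80-90%, NA 90-110%.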

L1210 [2] = assay: Growth inhibition of mouse L1210 cells assessed as viable cells at 10^-4 M after 72 hrs relative to control; details: L1210, 72 h, read-out: Activity; method in brief: as §1
[3] = Growth inhibition of human Nc37 cells assessed as viable cells at 10^-4 M after 72 hrs relative to control; details: NC-37, 72 h, read-out: Activity; method in brief: as §1
L1210 [4] = assay: Growth inhibition of mouse L1210 cells at 10^-4 M after 72 hrs relative to control; details: L1210, 72 h, read-out: GI; method in brief: as §1
L1210 [5] = assay: Antitumor activity against mouse L1210 cells allografted in mouse assessed as increase in life span of host
[6] = Growth inhibition of human Nc37 cells assessed as viable cells at 10^-5 M after 72 hrs relative to control; details: NC-37, 72 h, read-out: Activity
[7] = Growth inhibition of human RPMI6410 cells assessed as viable cells at 10^-5 M after 72 hrs relative to control; details: RPMI 6410, 72 h, read-out: Activity

Compound	viability at 100 µM [1] [%]	viability at 100 µM (L1210 [2]) [%]	viability at 100 µM [3] [%]	inhibition of growth at 100 µM (L1210 [4]) [%]	Activity (L1210 [5])	viability at 10 µM [6] [%]	viability at 10 µM [7] [%]
O=C(Nc1ccccc1F)Nc1ncnc2c1ncn2[C@@H]1O[C@H](CO)[C@@H](O)[C@H]1O	30	30	60	–	–	–	–
O=C(Nc1ccccc1C(F)(F)F)Nc1ncnc2[nH]cnc12	90	–	30	–	–	–	–
Nc1ncnc2c1ncn2C(=O)Nc1ccccc1	60	30	90	–	–	–	–
O=C(Nc1ccc(F)cc1)Nc1ncnc2[nH]cnc12	90	30	90	–	–	–	–
CC(C)(C)CNC(=O)Nc1ncnc2c1ncn2[C@@H]1O[C@H](CO)[C@@H](O)[C@H]1O	90	80	90	–	–	–	–
Nc1ncnc2c1ncn2C(=O)N[C@@H](Cc1ccccc1)C(=O)O	80	> 30	30	≥ 70	–	–	–
Nc1ncnc2c1ncn2C(=O)NC1CCCCC1	30	> 30	30	≥ 70	–	–	–
O=C(Nc1ccccc1)Nc1ncnc2c1ncn2C(=O)Nc1ccccc1	80	30	60	–	–	–	–
C=CCNC(=O)Nc1ncnc2[nH]cnc12	60	60	60	–	–	–	–
Nc1ncnc2c1ncn2C(=O)NC(Cc1ccccc1)C(=O)OCc1ccccc1 (stereo not drawn)	90	30	60	–	–	–	–
CN(C(=O)Nc1ccccc1Cl)c1ncnc2c1ncn2C(=O)Nc1ccccc1Cl	60	30	90	–	–	–	–
CNC(=O)n1cnc2c(N)ncnc21	30	30	30	≥ 70	inactive	60	60
CNC(=O)Nc1ncnc2c1ncn2C(=O)NC	80	80	90	–	–	–	–
Nc1ncnc2c1ncn2C(=O)NCC(=O)OCc1ccccc1	80	> 30	60	≥ 70	–	–	–
CNC(=S)Nc1ncnc2[nH]cnc12	60	60	60	–	–	–	–
O=C(Nc1cccc2ccccc12)Nc1ncnc2c1ncn2C(=O)Nc1cccc2ccccc12	30	> 30	30	–	inactive	–	–
CNC(=O)Nc1ncnc2c1ncn2C(=O)Nc1ccccc1	90	30	90	–	–	–	–
COc1ccc(NC(=O)Nc2ncnc3c2ncn3C(=O)Nc2ccc(OC)cc2)cc1	90	30	90	–	–	–	–
O=C(Nc1ncnc2[nH]cnc12)NC1CCCCC1	60	60	60	–	–	–	–
CCCCNC(=O)Nc1ncnc2c1ncn2C(=O)NCCCC	60	30	90	–	–	–	–
O=C(NCCc1ccccc1Cl)Nc1ncnc2[nH]cnc12	60	60	30	–	–	–	–
O=C(O)CNC(=O)CNC(=O)Nc1ncnc2[nH]cnc12	90	90	90	–	–	–	–
CNC(=O)N(C)c1ncnc2c1ncn2C(=O)NC	60	30	30	–	–	–	–
CCCCNC(=O)Nc1ncnc2[nH]cnc12	60	30	60	–	–	–	–
Cc1ccccc1NC(=O)Nc1ncnc2c1ncn2C(=O)Nc1ccccc1C	90	60	60	–	–	–	–
CNC(=O)n1cnc2c(NC)ncnc21	60	90	30	–	–	–	–
CC(C)(C)NC(=O)Nc1ncnc2[nH]cnc12	60	60	60	–	–	–	–
